Source: ChEMBL document CHEMBL2163280 (J Med Chem, 2012)
pKi: −log10 of the molar value. Active and inactive are the calls of the source. The calls are words filed in the database; no cut-off is given here.

How the values were obtained:
[1] = target: Acetylcholine receptor; alpha1/beta1/delta/gamma (Homo sapiens) (UniProt P02708+P07510+P11230+Q07001); assay: Agonist activity at alpha1betagammadelta nACHR in human TE671/RD cells by 86Rb+ efflux assay; format: functional, cell-based
[2] = system: Neuronal acetylcholine receptor alpha2/beta2 rat; assay: Displacement of [3H]epibatidine from rat alpha2beta2 nACHR at 10 uM
[3] = target: Neuronal acetylcholine receptor; alpha4/beta2 (Rattus norvegicus) (UniProt P09483+P12390); assay: Displacement of [3H]epibatidine from rat alpha4beta2 nACHR at 10 uM; format: protein-complex assay
[4] = target: Neuronal acetylcholine receptor; alpha3/beta2 (Rattus norvegicus) (UniProt P04757+P12390); assay: Displacement of [3H]epibatidine from rat alpha3beta2 nACHR at 10 uM; format: protein-complex assay
[5] = species on record: Rattus norvegicus; assay: Displacement of [3H]epibatidine from rat forebrain alpha4beta2* nACHR at 10 uM
[6] = target: Neuronal acetylcholine receptor; alpha3/beta4 (Rattus norvegicus) (UniProt P04757+P12392); assay: Displacement of [3H]epibatidine from rat alpha3beta4 nACHR at 10 uM; format: protein-complex assay
[7] = target: Neuronal acetylcholine receptor; alpha2/beta4 (Rattus norvegicus) (UniProt P12389+P12392); assay: Displacement of [3H]epibatidine from rat alpha2beta4 nACHR at 10 uM; format: protein-complex assay
[8] = target: Neuronal acetylcholine receptor; alpha4/beta4 (Rattus norvegicus) (UniProt P09483+P12392); assay: Displacement of [3H]epibatidine from rat alpha4beta4 nACHR at 10 uM; format: protein-complex assay
[9] = Inhibition of muscarinic receptor at 10 uM
[10] = target: T1, CYP2D6 (Homo sapiens, UniProt P10635); assay: Inhibition of human liver microsome CYP2D6 using bufuralol as substrate assessed as residual activity at 1 uM; format: ADME; conditions: human liver microsomes, probe bufuralol, read-out: Activity
Outline: (§1)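 Human liver microsomes in a high-throughput multiple-CYP assay covering CYP1A2, 2B6, 2C9, 2C19, 2D6 and 3A4. Test compound at 1 and 10 μM; isoform activity expressed as % of control.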

[11] = target: T2, Neuronal acetylcholine receptors; alpha-3/beta-4, alpha-5, beta-2 (Homo sapiens) (UniProt P17787+P30926+P32297+P30532); assay: Agonist activity at alpha3beta4alpha5beta2 nACHR in human SH-SY5Y cells at 10 uM by 86Rb+ efflux assay; format: functional, cell-based
[12] = target: T2, Neuronal acetylcholine receptors; alpha-3/beta-4, alpha-5, beta-2 (Homo sapiens); assay: Inhibition of alpha3beta4alpha5beta2 nACHR in human SH-SY5Y cells at 10 uM by 86Rb+ efflux assay; format: cell-based
[13] = target: T3, CYP2B6 (Homo sapiens, UniProt P20813); assay: Inhibition of human liver microsome CYP2B6 using bupropion as substrate assessed as residual activity at 10 uM; format: ADME; conditions: human liver microsomes, probe bupropion, read-out: Activity; outline: as §1
[14] = Inhibition of opioid receptor at 10 uM
[15] = target: T4, CYP1A2 (Homo sapiens, UniProt P05177); assay: Inhibition of human liver microsome CYP1A2 using phenacetin as substrate assessed as residual activity at 1 uM; format: ADME; conditions: human liver microsomes, probe phenacetin, read-out: Activity; outline: as §1
[16] = target: T5, CYP2C19 (Homo sapiens, UniProt P33261); assay: Inhibition of human liver microsome CYP2C19 using mephenytoin as substrate assessed as residual activity at 10 uM; format: ADME; conditions: human liver microsomes, probe mephenytoin, read-out: Activity; outline: as §1
[17] = target: T6, CYP3A4 (Homo sapiens, UniProt P08684); assay: Inhibition of human liver microsome CYP3A4 using testosterone as substrate assessed as residual activity at 10 uM; format: ADME; conditions: human liver microsomes, probe testosterone, read-out: Activity; outline: as §1
[18] = system: Mus musculus; assay: Antidepressant activity in BALB/cJ mouse assessed as reduction in immobility at 5 mg/kg, po measured after 30 mins post drug administration by forced swim test; format: functional, organism-based; design: dose 5 mg/kg
Outline: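 Male BALB/cJ mice aged 8–10 weeks; drug given in injectable water by oral gavage at 10 mL/kg. Thirty minutes later each mouse was placed in water at 23±1 °C, 12 cm deep. Immobility time was recorded over a 6 min trial. n = 9–10/group; ANOVA followed by Fisher's PLSD.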

[19] = target: T7, CYP2C9 (Homo sapiens, UniProt P11712); assay: Inhibition of human liver microsome CYP2C9 using diclofenac as substrate assessed as residual activity at 10 uM; format: ADME; conditions: human liver microsomes, probe diclofenac, read-out: Activity; outline: as §1
[20] = Inhibition of GABA receptor at 10 uM
[21] = system: Mus musculus; assay: Antidepressant activity in BALB/cJ mouse assessed as reduction in immobility at 5 mg/kg, ip measured after 30 mins post drug administration by forced swim test; format: functional, organism-based; design: dose 5 mg/kg
Outline: (§2)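 Male BALB/cJ mice aged 8–10 weeks; drug given in injectable water by IP injection at 10 mL/kg. Thirty minutes later each mouse was placed in a glass cylinder of water at 23±1 °C, 12 cm deep. Immobility (floating) was scored over a 6 min trial. n = 9–10/group; ANOVA followed by Fisher's PLSD versus vehicle.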

[22] = Plasma protein binding in human at 0.1 to 10 uM by equilibrium dialysis; format: ADME, cell-free; conditions: read-out: PPB (converted)
Outline: (§3)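 Equilibrium dialysis against human or mouse plasma, with test compound at 0, 0.1, 1 and 10 μM; results expressed as mean percentage of compound bound to plasma proteins.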

[23] = Metabolic stability in human liver microsomes assessed as unchanged parent compound at 1 uM after 60 mins; format: ADME, Microsome; conditions: read-out: Stability
Outline: (§4)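 Test article incubated with human liver microsomes at 1 and 10 μM. Samples taken at 0, 15, 30 and 60 min, and parent remaining quantified by LC-MS/MS.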

[24] = target: Neuronal acetylcholine receptor subunit alpha-7 (Rattus norvegicus, UniProt Q05941); assay: Binding affinity to rat alpha7 nACHR […]
[25] = target: T4, CYP1A2; assay: Inhibition of human liver microsome CYP1A2 using phenacetin as substrate assessed as residual activity at 10 uM; format: ADME; conditions: human liver microsomes, probe phenacetin, read-out: Activity; outline: as §1
[26] = target: Neuronal acetylcholine receptor; alpha3/beta2 (Rattus norvegicus, UniProt P04757+P12390); assay: Displacement of [3H]epibatidine from rat alpha3beta2 nACHR; format: protein-complex assay
[27] = Plasma protein binding in mouse at 0.1 to 10 uM by equilibrium dialysis; format: ADME, cell-free; conditions: read-out: PPB (converted); outline: as §3
[28] = Inhibition of serotonin receptor at 10 uM
[29] = target: T7, CYP2C9; assay: Inhibition of human liver microsome CYP2C9 using diclofenac as substrate assessed as residual activity at 1 uM; format: ADME; conditions: human liver microsomes, probe diclofenac, read-out: Activity; outline: as §1
[30] = target: T6, CYP3A4; assay: Inhibition of human liver microsome CYP3A4 using midazolam as substrate assessed as residual activity at 1 uM; format: ADME; conditions: human liver microsomes, probe midazolam, read-out: Activity; outline: as §1
[31] = system: Mus musculus; assay: Antidepressant activity in BALB/cJ mouse assessed as reduction in immobility at 1 mg/kg, ip measured after 30 mins post drug administration by forced swim test; format: functional, organism-based; design: dose 1 mg/kg; outline: as §2
[32] = Metabolic stability in rat liver microsomes assessed as unchanged parent compound at 1 uM after 60 mins; format: ADME, Microsome; conditions: read-out: Stability
[33] = target: T6, CYP3A4; assay: Inhibition of human liver microsome CYP3A4 using midazolam as substrate assessed as residual activity at 10 uM; format: ADME; conditions: human liver microsomes, probe midazolam, read-out: Activity; outline: as §1
[34] = Inhibition of histamine receptor at 10 uM
[35] = Inhibition of dopamine receptor at 10 uM
[36] = Metabolic stability in rat liver microsomes assessed as unchanged parent compound at 10 uM after 60 mins; format: ADME, Microsome; conditions: read-out: Stability
[37] = system: Liver microsomes; assay: Drug metabolism in human liver microsomes assessed as unchanged parent compound at 1 to 10 uM; format: ADME, Microsome; conditions: TDE = time-dependent effect; outline: as §4
[38] = target: T5, CYP2C19; assay: Inhibition of human liver microsome CYP2C19 using mephenytoin as substrate assessed as residual activity at 1 uM; format: ADME; conditions: human liver microsomes, probe mephenytoin, read-out: Activity; outline: as §1
[39] = Inhibition of adrenergic receptor at 10 uM
[40] = target: Neuronal acetylcholine receptor; alpha4/beta4 (Rattus norvegicus, UniProt P09483+P12392); assay: Displacement of [3H]epibatidine from rat alpha4beta4 nACHR; format: protein-complex assay
[41] = target: Neuronal acetylcholine receptor; alpha2/beta4 (Rattus norvegicus, UniProt P12389+P12392); assay: Displacement of [3H]epibatidine from rat alpha2beta4 nACHR; format: protein-complex assay
[42] = target: hERG (KCNH2) (Homo sapiens, UniProt Q12809); assay: Inhibition of human recombinant ERG expressed in HEK293 cells at 10 uM by fluorescence-based membrane potential analysis; format: cell-based; conditions: HEK293 cells expressing human recombinant ERG
Outline: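 HEK293 cells stably expressing recombinant human hERG, read in a fluorescence-based membrane potential assay. Test compound at 10 μM, compared with a negative control.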

[43] = target: T1, CYP2D6; assay: Inhibition of human liver microsome CYP2D6 using […] as substrate assessed as residual activity at 10 uM; format: ADME; conditions: human liver microsomes, probe burfuralol, read-out: Activity; outline: as §1
[44] = system: Liver microsomes; assay: Drug metabolism in rat liver microsomes assessed as unchanged parent compound at 1 to 10 uM; format: ADME, Microsome; conditions: TDE = time-dependent effect
[45] = Binding affinity to rat forebrain alpha7* nACHR at 10 uM
[46] = target: T3, CYP2B6; assay: Inhibition of human liver microsome CYP2B6 using bupropion as a substrate assessed as residual activity at 1 uM; format: ADME; conditions: human liver microsomes, probe bupropion, read-out: Activity; outline: as §1
[47] = target: T6, CYP3A4; assay: Inhibition of human liver microsome CYP3A4 using testosterone as substrate assessed as residual activity at 1 uM; format: ADME; conditions: human liver microsomes, probe testosterone, read-out: Activity; outline: as §1
[48] = Metabolic stability in human liver microsomes assessed as unchanged parent compound at 10 uM after 60 mins; format: ADME, Microsome; conditions: read-out: Stability
Outline: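 Test article incubated with human liver microsomes at 1 μM and 10 μM; aliquots taken at 0, 15, 30 and 60 min and analysed by LC-MS/MS for remaining unchanged parent drug.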

[49] = Inhibition of sigma receptor at 10 uM
[50] = Displacement of [3H]epibatidine from rat forebrain alpha4beta2* nACHR

T6 sequence (P08684 whole entry): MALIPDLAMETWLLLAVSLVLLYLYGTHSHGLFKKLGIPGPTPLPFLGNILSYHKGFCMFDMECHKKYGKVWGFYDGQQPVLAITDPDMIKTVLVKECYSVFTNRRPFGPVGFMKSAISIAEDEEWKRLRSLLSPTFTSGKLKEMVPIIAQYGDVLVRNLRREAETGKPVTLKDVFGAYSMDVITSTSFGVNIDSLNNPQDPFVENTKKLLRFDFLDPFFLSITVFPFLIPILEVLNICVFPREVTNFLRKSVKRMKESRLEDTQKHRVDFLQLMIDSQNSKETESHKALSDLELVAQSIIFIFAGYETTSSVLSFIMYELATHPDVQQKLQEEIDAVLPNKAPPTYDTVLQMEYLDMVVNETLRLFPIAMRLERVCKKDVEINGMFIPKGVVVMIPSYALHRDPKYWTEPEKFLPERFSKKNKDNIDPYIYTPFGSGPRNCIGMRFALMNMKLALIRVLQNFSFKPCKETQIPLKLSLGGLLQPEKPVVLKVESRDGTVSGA
T2 sequence (P17787 whole entry, looked up): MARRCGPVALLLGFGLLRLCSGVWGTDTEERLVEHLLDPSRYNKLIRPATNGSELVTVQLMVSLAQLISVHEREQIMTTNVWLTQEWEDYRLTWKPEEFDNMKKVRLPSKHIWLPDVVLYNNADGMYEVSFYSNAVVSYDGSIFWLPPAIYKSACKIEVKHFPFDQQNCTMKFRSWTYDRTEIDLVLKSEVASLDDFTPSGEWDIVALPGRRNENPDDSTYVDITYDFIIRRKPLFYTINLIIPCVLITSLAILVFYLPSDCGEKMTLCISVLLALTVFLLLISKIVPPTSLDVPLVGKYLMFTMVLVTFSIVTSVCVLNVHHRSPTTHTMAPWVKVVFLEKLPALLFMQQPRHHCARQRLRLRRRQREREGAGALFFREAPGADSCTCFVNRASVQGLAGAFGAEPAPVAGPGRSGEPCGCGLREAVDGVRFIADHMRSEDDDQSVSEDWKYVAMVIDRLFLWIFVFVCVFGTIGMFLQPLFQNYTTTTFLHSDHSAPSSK
T2 sequence (P30532 whole entry, looked up): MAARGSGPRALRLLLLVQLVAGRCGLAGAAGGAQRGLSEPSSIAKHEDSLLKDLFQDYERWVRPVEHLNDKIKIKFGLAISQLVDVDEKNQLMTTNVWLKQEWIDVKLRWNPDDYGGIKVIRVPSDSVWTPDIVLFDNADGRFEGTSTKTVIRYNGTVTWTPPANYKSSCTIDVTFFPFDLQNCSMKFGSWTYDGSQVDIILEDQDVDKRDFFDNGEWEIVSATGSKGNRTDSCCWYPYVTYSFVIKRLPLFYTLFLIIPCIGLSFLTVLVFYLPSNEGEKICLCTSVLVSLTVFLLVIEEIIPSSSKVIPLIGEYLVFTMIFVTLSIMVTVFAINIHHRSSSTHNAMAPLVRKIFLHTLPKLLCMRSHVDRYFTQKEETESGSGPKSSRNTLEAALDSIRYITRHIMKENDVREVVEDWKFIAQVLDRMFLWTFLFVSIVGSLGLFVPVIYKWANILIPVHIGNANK
T2 sequence (P30926 whole entry, looked up): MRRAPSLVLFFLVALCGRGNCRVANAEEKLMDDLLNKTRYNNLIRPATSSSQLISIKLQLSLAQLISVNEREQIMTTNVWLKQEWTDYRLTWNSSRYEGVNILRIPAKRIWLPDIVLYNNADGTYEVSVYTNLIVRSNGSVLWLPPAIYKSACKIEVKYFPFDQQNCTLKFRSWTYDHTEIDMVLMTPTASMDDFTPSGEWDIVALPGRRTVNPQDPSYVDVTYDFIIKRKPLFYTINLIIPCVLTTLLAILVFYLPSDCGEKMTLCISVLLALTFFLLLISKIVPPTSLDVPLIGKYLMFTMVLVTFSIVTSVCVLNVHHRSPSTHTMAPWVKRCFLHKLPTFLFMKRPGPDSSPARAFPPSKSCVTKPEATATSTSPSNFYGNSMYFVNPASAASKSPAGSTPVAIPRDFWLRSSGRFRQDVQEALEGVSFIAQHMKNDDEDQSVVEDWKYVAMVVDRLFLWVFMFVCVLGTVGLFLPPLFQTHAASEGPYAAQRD
T2 sequence (P32297 whole entry, looked up): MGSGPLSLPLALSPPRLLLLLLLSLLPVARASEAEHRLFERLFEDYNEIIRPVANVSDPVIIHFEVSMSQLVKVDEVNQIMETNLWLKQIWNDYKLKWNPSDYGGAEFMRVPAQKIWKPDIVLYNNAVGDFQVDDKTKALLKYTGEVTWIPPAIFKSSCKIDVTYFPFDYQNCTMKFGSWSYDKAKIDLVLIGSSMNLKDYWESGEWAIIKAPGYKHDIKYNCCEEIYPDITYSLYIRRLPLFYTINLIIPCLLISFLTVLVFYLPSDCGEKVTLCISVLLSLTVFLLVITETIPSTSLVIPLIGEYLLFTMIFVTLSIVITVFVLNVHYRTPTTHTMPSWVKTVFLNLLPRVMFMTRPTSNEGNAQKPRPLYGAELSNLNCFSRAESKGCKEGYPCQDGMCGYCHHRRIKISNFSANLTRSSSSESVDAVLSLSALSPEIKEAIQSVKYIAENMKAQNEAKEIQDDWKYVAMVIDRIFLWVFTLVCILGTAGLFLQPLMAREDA
T7 sequence (P11712 whole entry): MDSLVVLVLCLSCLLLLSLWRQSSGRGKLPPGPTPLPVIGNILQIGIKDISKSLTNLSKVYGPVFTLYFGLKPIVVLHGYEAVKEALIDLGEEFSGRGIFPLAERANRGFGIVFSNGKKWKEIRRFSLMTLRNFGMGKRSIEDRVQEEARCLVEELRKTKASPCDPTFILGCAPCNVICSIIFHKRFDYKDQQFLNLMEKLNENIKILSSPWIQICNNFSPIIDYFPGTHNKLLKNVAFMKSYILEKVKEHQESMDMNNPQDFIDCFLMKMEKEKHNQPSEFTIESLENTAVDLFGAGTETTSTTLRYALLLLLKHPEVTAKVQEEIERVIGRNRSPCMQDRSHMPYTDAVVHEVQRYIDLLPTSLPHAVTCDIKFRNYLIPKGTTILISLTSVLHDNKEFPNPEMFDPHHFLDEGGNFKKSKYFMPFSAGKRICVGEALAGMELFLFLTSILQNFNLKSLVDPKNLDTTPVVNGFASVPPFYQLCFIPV
T1 sequence (P10635 whole entry, canonical isoform): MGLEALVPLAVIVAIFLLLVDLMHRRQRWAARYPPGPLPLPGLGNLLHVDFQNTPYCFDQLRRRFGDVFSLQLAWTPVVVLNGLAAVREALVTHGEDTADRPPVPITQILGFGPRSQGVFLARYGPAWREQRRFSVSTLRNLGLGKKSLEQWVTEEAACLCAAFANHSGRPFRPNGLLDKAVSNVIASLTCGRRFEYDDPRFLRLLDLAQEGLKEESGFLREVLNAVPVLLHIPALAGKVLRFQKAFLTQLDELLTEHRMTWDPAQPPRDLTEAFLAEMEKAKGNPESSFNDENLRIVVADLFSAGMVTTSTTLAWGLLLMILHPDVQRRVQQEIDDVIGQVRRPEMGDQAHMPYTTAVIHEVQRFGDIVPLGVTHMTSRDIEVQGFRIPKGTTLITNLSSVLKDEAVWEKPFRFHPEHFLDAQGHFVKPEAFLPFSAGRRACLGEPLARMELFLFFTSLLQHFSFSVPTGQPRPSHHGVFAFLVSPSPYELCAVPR
T3 sequence (P20813 whole entry): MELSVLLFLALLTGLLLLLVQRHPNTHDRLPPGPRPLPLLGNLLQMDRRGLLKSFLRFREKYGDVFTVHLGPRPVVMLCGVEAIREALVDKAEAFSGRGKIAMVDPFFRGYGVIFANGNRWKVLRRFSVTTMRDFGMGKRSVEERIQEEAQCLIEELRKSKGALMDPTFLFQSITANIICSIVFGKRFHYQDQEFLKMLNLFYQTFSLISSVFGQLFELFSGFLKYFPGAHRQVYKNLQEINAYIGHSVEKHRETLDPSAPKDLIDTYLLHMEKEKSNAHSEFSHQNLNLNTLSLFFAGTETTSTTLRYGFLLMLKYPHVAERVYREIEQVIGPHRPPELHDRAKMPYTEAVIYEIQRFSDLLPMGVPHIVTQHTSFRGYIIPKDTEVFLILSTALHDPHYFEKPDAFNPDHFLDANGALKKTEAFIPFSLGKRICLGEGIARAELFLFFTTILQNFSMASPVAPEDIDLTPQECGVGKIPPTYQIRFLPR
T4 sequence (P05177 whole entry): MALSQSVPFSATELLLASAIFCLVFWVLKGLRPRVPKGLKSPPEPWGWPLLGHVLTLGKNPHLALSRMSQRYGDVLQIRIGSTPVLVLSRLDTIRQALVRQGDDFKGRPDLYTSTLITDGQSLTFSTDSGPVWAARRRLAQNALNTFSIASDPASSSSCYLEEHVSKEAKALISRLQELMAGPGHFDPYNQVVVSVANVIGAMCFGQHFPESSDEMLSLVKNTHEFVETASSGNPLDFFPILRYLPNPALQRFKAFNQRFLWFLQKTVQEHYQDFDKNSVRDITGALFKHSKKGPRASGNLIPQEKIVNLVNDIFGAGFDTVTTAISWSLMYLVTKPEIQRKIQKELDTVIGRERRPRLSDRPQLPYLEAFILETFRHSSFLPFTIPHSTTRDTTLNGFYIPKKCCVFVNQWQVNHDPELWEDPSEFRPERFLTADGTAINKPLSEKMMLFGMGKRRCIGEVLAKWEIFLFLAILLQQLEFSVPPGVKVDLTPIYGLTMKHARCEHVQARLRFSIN
T5 sequence (P33261 whole entry): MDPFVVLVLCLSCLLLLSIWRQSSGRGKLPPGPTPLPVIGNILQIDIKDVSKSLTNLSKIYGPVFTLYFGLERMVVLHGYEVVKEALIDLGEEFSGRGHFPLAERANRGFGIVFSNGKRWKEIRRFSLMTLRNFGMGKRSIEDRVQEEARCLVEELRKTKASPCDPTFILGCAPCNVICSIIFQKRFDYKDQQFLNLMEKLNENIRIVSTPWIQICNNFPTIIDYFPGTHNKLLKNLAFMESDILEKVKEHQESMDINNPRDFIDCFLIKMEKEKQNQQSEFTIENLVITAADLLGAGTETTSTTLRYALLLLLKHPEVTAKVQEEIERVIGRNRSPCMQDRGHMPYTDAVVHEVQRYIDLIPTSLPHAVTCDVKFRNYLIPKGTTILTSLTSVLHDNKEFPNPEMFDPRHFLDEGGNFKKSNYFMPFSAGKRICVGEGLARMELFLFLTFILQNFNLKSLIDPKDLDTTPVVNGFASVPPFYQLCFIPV

SMILES: c1ccc(NCc2cc(OC[C@@H]3CCN3)on2)cc1
- Activity [1]: inactive

SMILES: c1ccc(OCc2cc(OC[C@@H]3CCN3)no2)cc1
- Activity [2]: < 50%
- Activity [3]: < 50%
- Activity [4]: < 50%
- Activity [5]: < 50%
- Activity [6]: < 50%
- Activity [1]: inactive
- Activity [7]: < 50%
- Activity [8]: < 50%

SMILES: Cc1cc(OC[C@@H]2CCN2)on1
- inhibition [9]: > 50%
- activity at 1 µM [10]: < 70%
- Efficacy [11]: 120%
- Efficacy [12]: > 70%
- activity at 10 µM [13]: < 70%
- inhibition [14]: > 50%
- activity at 1 µM [15]: < 70%
- activity at 10 µM [16]: < 70%
- activity at 10 µM [17]: < 70%
- Activity [18]: Active
- activity at 10 µM [19]: < 70%
- inhibition [20]: > 50%
- Activity [21]: Active
- fraction unbound at up to 10 µM [22]: 0.918
- remaining at 1 h, 1 µM [23]: 53.4%
- pKi [24]: 5.54
- activity at 10 µM [25]: < 70%
- Activity [1]: inactive
- pKi [26]: 8.06
- fraction unbound at up to 10 µM [27]: 0.871
- inhibition [28]: > 50%
- activity at 1 µM [29]: < 70%
- activity at 1 µM [30]: < 70%
- Activity [31]: Active
- remaining at 1 h, 1 µM [32]: 67.5%
- activity at 10 µM [33]: < 70%
- inhibition [34]: > 50%
- inhibition [35]: > 50%
- remaining at 1 h, 10 µM [36]: 73.7%
- Drug metabolism [37]: tde
- activity at 1 µM [38]: < 70%
- inhibition [39]: > 50%
- pKi [40]: 7.07
- pKi [41]: 6.51
- inhibition at 10 µM [42]: 0%
- activity at 10 µM [43]: < 70%
- Drug metabolism [44]: tde
- pKi [45]: 5.17
- activity at 1 µM [46]: < 70%
- activity at 1 µM [47]: < 70%
- remaining at 1 h, 10 µM [48]: 67.2%
- inhibition [49]: > 50%
- pKi [50]: 7.92
